In ChEMBL document CHEMBL1268891, “Novel synthetic 2-amino-10-(3,5-dimethoxy)benzyl-9(10H)-acridinone derivatives as potent DNA-binding antiproliferative agents” (Bioorg Med Chem, 2010):
The source made the active and inactive calls. The calls are words filed in the database; no cut-off is given here.

Legend:
[1] = target: T1, DNA topoisomerase 1 (Homo sapiens) (UniProt P11387); experiment: Inhibition of human recombinant DNA topoisomerase 1-mediated DNA cleavage assessed as relaxation of supercoiled pBR322 plasmid DNA at 50 uM […] by ethidium bromide staining
T1 sequence (whole entry): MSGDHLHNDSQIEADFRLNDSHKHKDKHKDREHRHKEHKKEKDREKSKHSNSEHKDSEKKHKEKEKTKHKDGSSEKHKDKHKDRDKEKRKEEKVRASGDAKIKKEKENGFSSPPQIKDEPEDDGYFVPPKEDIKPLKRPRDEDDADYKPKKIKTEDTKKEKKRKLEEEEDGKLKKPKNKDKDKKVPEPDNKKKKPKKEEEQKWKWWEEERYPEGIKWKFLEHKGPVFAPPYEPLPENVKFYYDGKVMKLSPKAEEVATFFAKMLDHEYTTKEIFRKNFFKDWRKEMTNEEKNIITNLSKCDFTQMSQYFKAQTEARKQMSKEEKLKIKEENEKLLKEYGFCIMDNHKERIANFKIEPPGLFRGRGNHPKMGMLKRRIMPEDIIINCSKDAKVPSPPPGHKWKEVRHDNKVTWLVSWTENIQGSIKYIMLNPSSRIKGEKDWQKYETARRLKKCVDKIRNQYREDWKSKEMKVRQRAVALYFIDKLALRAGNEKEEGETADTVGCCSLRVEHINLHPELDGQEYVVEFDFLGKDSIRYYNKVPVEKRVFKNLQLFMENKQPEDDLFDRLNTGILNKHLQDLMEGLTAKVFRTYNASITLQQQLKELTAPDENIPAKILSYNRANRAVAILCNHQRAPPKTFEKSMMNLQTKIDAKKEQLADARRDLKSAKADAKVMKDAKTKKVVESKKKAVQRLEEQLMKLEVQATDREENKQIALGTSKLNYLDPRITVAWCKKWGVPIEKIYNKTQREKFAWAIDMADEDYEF
In short: (§1)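 pBR322 (100 ng) incubated with 1.0 unit recombinant human topoisomerase I, with or without compound (10–50 or 250 μM), for 30 min at 37 °C. DMSO control included. Products run on 1% agarose in TAE at 100 V for 25 min and stained with ethidium bromide.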

[2] = target: T1, DNA topoisomerase 1 (Homo sapiens); experiment: Inhibition of human recombinant DNA topoisomerase 1-mediated DNA cleavage assessed as relaxation of supercoiled pBR322 plasmid DNA at 250 uM […] by ethidium bromide staining; in short: as §1
[3] = tested on: CCRF-CEM; experiment: Cytotoxicity against human CCRF-CEM cells after 48 hrs by MTT assay; type: functional, cell-based
In short: (§2)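 CCRF-CEM cells grown in RPMI 1640 with 10% FBS and penicillin/streptomycin at 37 °C, 5% CO₂. Seeded at 2×10^5 cells/mL and exposed to graded doses from DMSO stock, in quintuplicate, for 48 h. MTT (5 mg/mL) added for 4 h, formazan dissolved in DMSO and read at 490 nm. IC50 is the concentration giving 50% growth inhibition.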

[4] = tested on: HepG2; experiment: Cytotoxicity against human HepG2 cells after 48 hrs by MTT assay; type: functional, cell-based; conditions: HepG2, 48 h
In short: as §2, with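 “A549, HepG2 and MCF7” for “CCRF-CEM”, “DMEM” for “RPMI 1640”, “treated with” for “exposed to”, “MTT” for “MTT (5 mg/mL)”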

[5] = tested on: Calf thymus DNA; experiment: Binding affinity to calf thymus DNA assessed as intercalation at 20 uM by fluorescence emission spectral analysis; type: nucleic-acid assay; conditions: Bos taurus
In short: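 Compound at about 20 μM final (from 5 mM DMSO stock) in 10 mM Tris-HCl, 50 mM NaCl, pH 7.2, with or without ct DNA at 20 or 40 μM final. Emission recorded after equilibrium on excitation at 380 nm. DNA concentration set by A260 (6600 M⁻¹ cm⁻¹ per phosphate; A260:A280 1.87).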

[6] = tested on: A549; experiment: Cytotoxicity against human A549 cells after 48 hrs by MTT assay; type: functional, cell-based; conditions: A549, 48 h
In short: as §2, with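 “A549, HepG2 and MCF7” for “CCRF-CEM”, “DMEM” for “RPMI 1640”, “treated with” for “exposed to”, “MTT” for “MTT (5 mg/mL)”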

[7] = tested on: Calf thymus DNA; experiment: Binding affinity to calf thymus DNA assessed as intercalation by UV-vis spectral analysis; type: nucleic-acid assay; conditions: Bos taurus
In short: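 Compound at 40 μM titrated with ct DNA at 0–80 μM in 10 mM Tris-HCl, 50 mM NaCl, pH 7.2. Incubated 5 min, then spectra read in a 1.0 cm quartz cell. Kb obtained from a plot of [DNA]/(εa−εf) against [DNA], with DNA concentration in base pairs.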

[8] = tested on: MCF7; experiment: Cytotoxicity against human MCF7 cells after 48 hrs by MTT assay; type: functional, cell-based; conditions: MCF7, 48 h
In short: as §2, with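 “A549, HepG2 and MCF7” for “CCRF-CEM”, “DMEM” for “RPMI 1640”, “treated with” for “exposed to”, “MTT” for “MTT (5 mg/mL)”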

Structure (SMILES) | Activity [1] | Activity [2] | IC50 [3] | IC50 [4] | Activity [5] | IC50 [6] | Kb [7] | IC50 [8]
COc1cc(Cn2c3ccccc3c(=O)c3cc(NC(=O)C(N)C(C)C)ccc32)cc(OC)c1 (stereo unspecified) | inactive | Active | 810 nM | – | – | – | – | –
COc1cc(Cn2c3ccccc3c(=O)c3cc(NC(=O)CCN(C)C)ccc32)cc(OC)c1 | inactive | Active | 910 nM | – | – | – | – | –
COc1cc(Cn2c3ccccc3c(=O)c3cc(NC(=O)C(C)N)ccc32)cc(OC)c1 (stereo unspecified) | inactive | Active | 610 nM | – | – | – | – | –
COc1cc(Cn2c3ccccc3c(=O)c3cc(NC(=O)CCCCN)ccc32)cc(OC)c1 | inactive | Active | 1190 nM | – | – | – | – | –
COc1cc(Cn2c3ccccc3c(=O)c3ccccc32)cc(OC)c1 | inactive | Active | – | – | – | – | – | –
COc1cc(Cn2c3ccccc3c(=O)c3cc(NC(=O)CCCN)ccc32)cc(OC)c1 | inactive | Active | 670 nM | – | – | – | – | –
COc1cc(Cn2c3ccccc3c(=O)c3cc(NC(=O)CCN4CCCCC4)ccc32)cc(OC)c1 | inactive | Active | 600 nM | – | – | – | – | –
COc1cc(Cn2c3ccccc3c(=O)c3cc(NC(=O)CCN(CCO)CCO)ccc32)cc(OC)c1 | inactive | Active | 950 nM | – | – | – | – | –
COc1cc(Cn2c3ccccc3c(=O)c3cc(NC(=O)CCN4CCOCC4)ccc32)cc(OC)c1 | inactive | Active | 3010 nM | – | – | – | – | –
COc1cc(Cn2c3ccccc3c(=O)c3cc(NC(=O)CCCCCN)ccc32)cc(OC)c1 | inactive | Active | 750 nM | – | – | – | – | –
COc1cc(Cn2c3ccccc3c(=O)c3cc(NC(=O)CCN4CCCC4)ccc32)cc(OC)c1 | inactive | Active | 280 nM | 4000 nM | Active | 25900 nM | 5 ×10⁴ /M | 5700 nM
COc1cc(Cn2c3ccccc3c(=O)c3cc(NC(=O)CN)ccc32)cc(OC)c1 | Active | – | 390 nM | 6500 nM | Active | 3400 nM | 1.5 ×10⁵ /M | 11700 nM
COc1cc(Cn2c3ccccc3c(=O)c3cc(NC(=O)CCN)ccc32)cc(OC)c1 | inactive | Active | 2550 nM | – | – | – | – | –
COc1cc(Cn2c3ccccc3c(=O)c3cc(NC(=O)CCN4CCC(O)CC4)ccc32)cc(OC)c1 | inactive | Active | 640 nM | – | – | – | – | –
CCN(CC)CCC(=O)Nc1ccc2c(c1)c(=O)c1ccccc1n2Cc1cc(OC)cc(OC)c1 | inactive | Active | 720 nM | – | – | – | – | –
COc1cc(Cn2c3ccccc3c(=O)c3cc(NC(=O)C(N)CCCCN)ccc32)cc(OC)c1 (stereo unspecified) | inactive | Active | 750 nM | – | – | – | – | –
